Experimental data published in ChEMBL document CHEMBL3244165, “Improved synthesis and in vitro antiviral activities of 5-cyanouridine and 5-cyano-2'-deoxyuridine” (J Med Chem, 1977).

Legend:
Human alphaherpesvirus 1 [1] = assay: Antiviral activity against Herpes simplex virus 1 infected in human skin fibroblasts assessed as inhibition of virus-induced cytopathogenicity; format: functional
Human alphaherpesvirus 1 [2] = assay: Antiviral activity against Herpes simplex virus 1 infected in primary rabbit kidney cells assessed as inhibition of virus-induced cytopathogenicity; format: functional
[3] = Dissociation constant, pKa of the compound by spectrophotometric analysis; format: physicochemical
Summary of the method: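 Determined spectrophotometrically in Teorell-Stenhagen buffers.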

[4] = system: Vesicular stomatitis virus; assay: Antiviral activity against Vesicular stomatitis virus infected in primary rabbit kidney cells assessed as inhibition of virus-induced cytopathogenicity; format: functional

| Structure (SMILES) | ID50 (Human alphaherpesvirus 1 [1]) | ID50 (Human alphaherpesvirus 1 [2]) | pKa [3] | ID50 [4] [×10⁻⁴ M] |
| --- | --- | --- | --- | --- |
| O=c1[nH]c(=O)n([C@H]2C[C@H](O)[C@@H](CO)O2)cc1Cl [CHLORODEOXYURIDINE] | 7.6 ×10⁻⁷ M | 7.6 ×10⁻⁷ M |  |  |
| Nc1ncnc2c1ncn2[C@@H]1O[C@H](CO)[C@@H](O)[C@@H]1O [VIDARABINE] | 3.7 ×10⁻⁵ M | 1.5 ×10⁻⁵ M |  |  |
| O=c1[nH]c(=O)n([C@H]2C[C@H](O)[C@@H](CO)O2)cc1C(F)(F)F [TRIFLURIDINE] | 1.3 ×10⁻⁶ M | 6.6 ×10⁻⁷ M |  |  |
| N#Cc1cn([C@H]2C[C@H](O)[C@@H](CO)O2)c(=O)[nH]c1=O | >7 ×10⁻⁴ M | 1.6 ×10⁻⁴ M | 6.8 |  |
| O=c1[nH]c(=O)n([C@H]2C[C@H](O)[C@@H](CO)O2)cc1Br [BROXURIDINE] | 3.2 ×10⁻⁷ M | 3.2 ×10⁻⁷ M |  |  |
| O=c1[nH]c(=O)n([C@H]2C[C@H](O)[C@@H](CO)O2)cc1I [IDOXURIDINE] | 5.7 ×10⁻⁷ M | 5.7 ×10⁻⁷ M | 8.2 |  |
| N#Cc1cn([C@@H]2O[C@H](CO)[C@@H](O)[C@H]2O)c(=O)[nH]c1=O | >7 ×10⁻⁴ M | 3.7 ×10⁻⁴ M |  | >7 |
| O=c1[nH]c(=O)n([C@H]2C[C@H](O)[C@@H](CO)O2)cc1F [FLOXURIDINE] | 4 ×10⁻⁷ M | 1.6 ×10⁻⁷ M |  |  |
